Test results taken from ChEMBL document CHEMBL4732215, “In vitro and in vivo antiplasmodial activity of novel quinoline derivative compounds by molecular hybridization” (Eur J Med Chem, 2021).
pIC50: −log10 of the molar value.

Tests used:
[1] = Selectivity index, ratio of CC50 for human WI-26VA-4 cells to IC50 for chloroquine-resistant ring-stage Plasmodium falciparum W2 infected in human RBC; assay type: toxicity; settings: read-out: Ratio CC50/IC50
[2] = Cytotoxicity against human WI26VA4 cells assessed as reduction in cell viability incubated for 48 hrs by MTT assay; assay type: cell-based
[3] = system: Plasmodium berghei; assay: Antimalarial activity against Plasmodium berghei NK65 infected in Swiss mouse assessed as parasitemia at 15 mg/kg, po administered for 4 days and measured on day 9 post infection by Giemsa staining based microscopic analysis (reference value: 100 %); assay type: functional; settings: time 4 day
Outline: (§1)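 Modified suppressive test in female Swiss mice infected with P. berghei NK65. Compounds were solubilized in 5% DMSO, diluted in water, and given by gavage. Parasitemia was read on Giemsa-stained blood smears on days 5 and 9 post-infection. Inhibition of parasite multiplication = [(A−B)/A]×100, where A is parasitemia of the water + 5% DMSO group.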

[4] = system: Plasmodium falciparum; assay: Antimalarial activity against chloroquine-resistant Plasmodium falciparum W2 infected in human RBC assessed as reduction in HRP2 level by ELISA; assay type: functional, organism-based; settings: W2, Erythrocyte
[5] = (§2) Hemolytic activity against human RBC at 150 uM incubated for 16 hrs by spectrophotometric analysis; assay type: ADME, cell-based, Erythrocyte; settings: human red blood cells (erythrocytes), read-out: Activity
Outline: (§3)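 Red blood cells were incubated with compound at 37 °C for 16 h, with 1% saponin as positive and PBS as negative control. Tubes were centrifuged at 2000 rpm for 3 min, and supernatant absorbance was read at 540 nm. Percent hemolysis was calculated relative to the saponin and PBS mean absorbances. Means were compared by ANOVA with Tukey test.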

[6] = system: Plasmodium berghei; assay: Antimalarial activity against Plasmodium berghei NK65 infected in Swiss mouse assessed as parasitemia at 15 mg/kg, po administered for 4 days and measured on day 5 post infection by Giemsa staining based microscopic analysis (reference value: 100 %); assay type: functional; settings: time 4 day; outline: as §1
[7] = system: Erythrocyte; assay: as §2; assay type: ADME, cell-based; settings: erythrocyte, 16 h, 150 µM; outline: as §3
[8] = system: Plasmodium berghei; assay: Antimalarial activity against Plasmodium berghei NK65 infected in Swiss mouse assessed as parasitemia at 25 mg/kg, po administered for 4 days and measured on day 5 post infection by Giemsa staining based microscopic analysis (reference value: 100 %); assay type: functional; settings: time 4 day; outline: as §1
[9] = system: Plasmodium berghei; assay: Antimalarial activity against Plasmodium berghei NK65 infected in Swiss mouse assessed as parasitemia at 25 mg/kg, po administered for 4 days and measured on day 9 post infection by Giemsa staining based microscopic analysis (reference value: 100 %); assay type: functional; settings: time 4 day; outline: as §1
[10] = system: Ferriprotoporphyrin IX; assay: Binding affinity to Fe(III)PPIX (unknown origin) assessed as reduction in hypochromism by UV-Vis spectrophotometric analysis relative to control; settings: concentration not given here
Outline: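 Soret band (402 nm) absorbance of Fe(III)PPIX in Tris pH 7.5/aqueous DMSO was followed while 0.3 mM compound was titrated in to saturation. The blank was treated the same way to subtract compound absorbance. Hypochromism was taken as the percentage reduction in absorption intensity. Run in triplicate.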

[11] = system: Ferriprotoporphyrin IX; assay: Binding affinity to Fe(III)PPIX (unknown origin) assessed as association constant by UV-Vis spectrophotometric analysis relative to control
Outline: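 UV-vis titration against Fe(III)PPIX at pH 7.5. Hemin stock was in DMSO and diluted in aqueous DMSO with 0.2 M Tris buffer pH 7.5. A 0.3 mM compound solution in the same solvent ratio was added in aliquots to 2 mL hemin solution. The blank received the same additions, and its absorbance was subtracted. A at 402 nm (Soret band) was fitted to a 1:1 complexation model by nonlinear least squares to give K. Run in triplicate.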

[12] = system: Plasmodium berghei; assay: Antimalarial activity against Plasmodium berghei NK65 infected in Swiss mouse assessed as parasitemia at 10 mg/kg, po administered for 4 days and measured on day 9 post infection by Giemsa staining based microscopic analysis (reference value: 100 %); assay type: functional; settings: time 4 day; outline: as §1
[13] = system: Plasmodium berghei; assay: Antimalarial activity against Plasmodium berghei NK65 infected in Swiss mouse assessed as parasitemia at 10 mg/kg, po administered for 4 days and measured on day 5 post infection by Giemsa staining based microscopic analysis (reference value: 100 %); assay type: functional; settings: time 4 day; outline: as §1
[14] = system: Plasmodium berghei; assay: Antimalarial activity against Plasmodium berghei NK65 infected in Swiss mouse assessed as parasitemia at 5 mg/kg, po administered for 4 days and measured on day 9 post infection by Giemsa staining based microscopic analysis (reference value: 100 %); assay type: functional; settings: time 4 day
Outline: (§4)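 Modified Peters 4-day suppressive test in female Swiss mice infected with P. berghei NK65. Dosing was by gavage, with compounds dissolved in 5% DMSO and diluted in water. Parasitemia was read on Giemsa-stained blood smears. Inhibition of parasite multiplication = [(A−B)/A]×100, where A is the water + 5% DMSO group and B the treated group; both are group mean parasitemias.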

[15] = system: Plasmodium berghei; assay: Antimalarial activity against Plasmodium berghei NK65 infected in Swiss mouse assessed as parasitemia at 5 mg/kg, po administered for 4 days and measured on day 5 post infection by Giemsa staining based microscopic analysis (reference value: 100 %); assay type: functional; settings: time 4 day; outline: as §4

Structure (SMILES)	selectivity ratio [1]	CC50 at 48 h [2] [µM]	pIC50 [4]	hemolysis at 16 h, 150 µM [5] [%]	also measured
O=C(O)c1ccc(/C=N/CCNc2ccnc3cc(Cl)ccc23)cc1	> 195	> 28.3	6.84	< 10	Activity [3]: 21.67%; Activity [6]: 72.64%
O=C(O)c1ccc(/C=N/Nc2ccnc3cc(Cl)ccc23)cc1	245	82	6.47	< 10	
Oc1ccc(/C=N/CCNc2ccnc3cc(Cl)ccc23)cc1	802	130	6.79	< 10	
Oc1cc(O)cc(/C=N/Nc2ccnc3cc(Cl)ccc23)c1	20.6	12.9	6.20	< 10	
CC1(C)[C@@H](O[C@@H]2OC[C@H](O[C@@H]3OC[C@@H](O)[C@H](O)[C@H]3O)[C@H](O[C@H]3O[C@H](CO)[C@@H](O)[C@H](O)[C@H]3O)[C@H]2O[C@@H]2O[C@H](CO)[C@@H](O)[C@H](O)[C@H]2O[C@H]2O[C@H](CO)[C@@H](O)[C@H](O)[C@H]2O)CC[C@]2(C)[C@H]3CCC45OCC6(CC[C@@](C)(C=O)C[C@@H]64)[C@H](O)C[C@@]5(C)[C@]3(C)CC[C@@H]12 (some centres undefined) [SAPONIN]					Activity [7]: Toxic
Oc1ccc(/C=N/CCNc2ccnc3cc(Cl)ccc23)c(O)c1	990	171	6.76	< 10	Activity [8]: 93.7%; Activity [9]: 41.01%; inhibition [10]: 50.4%; Activity [3]: 40.13%; log K [11]: 4.77; Activity [6]: 71.15%
Oc1ccc(/C=N/Nc2ccnc3cc(Cl)ccc23)c(O)c1	30.9	7.27	6.63	< 10	
Oc1cc(O)cc(/C=N/CCNc2ccnc3cc(Cl)ccc23)c1	387	79.3	6.69	< 10	
COc1cc(/C=N/Nc2ccnc3cc(Cl)ccc23)ccc1O	45.8	10.8	6.63	< 10	
Oc1ccccc1/C=N/CCNc1ccnc2cc(Cl)ccc12	97.4	25.3	6.59	< 10	
O=Cc1ccc(/C=N/CCNc2ccnc3cc(Cl)ccc23)cc1	861	138	6.80		
CCN(CC)CCCC(C)Nc1ccnc2cc(Cl)ccc12 (centres undefined) [CHLOROQUINE]		> 19.4			Activity [12]: 41.27%; Activity [13]: 94.04%; Activity [7]: Non-Toxic
C[C@@H]1CC[C@H]2[C@@H](C)C(=O)O[C@@H]3O[C@@]4(C)CC[C@@H]1[C@]32OO4 [ARTEMISININ]					Activity [14]: 96.64%; Activity [15]: 94.9%
